Here are results for 98 compounds from ChEMBL document CHEMBL4513216, “Probing the Open Global Health Chemical Diversity Library for Multistage-Active Starting Points for Next-Generation Antimalarials” (ACS Infect Dis, 2020).

The nature of this series: Toxicity liver stage against HepG2, at 10uM. The following applies: human, HepG2-A16-CD81EGFP cells; read-out: INHIBITION
Format: cell-based. Also on record: test concentration 10 uM, cell line HepG2-A16-CD81EGFP. A digest of the protocol: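 Uninfected HepG2-A16-CD81EGFP cells, 3 × 10^3 per well, 1536-well, plated on prespotted compound at 10 μM final, parasite-free screening media added to match infected plates; puromycin 10 μM positive, DMSO 0.5% negative; run in parallel with 48 h PbLuc assay at 37 °C, 5% CO2; viability by CellTiter-Glo luminescence, normalized to controls.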
For `CCCSc1ncccc1C(=O)NCc1ccc(N(C)C)cc1`, the cytotoxicity at 10 µM is 8.07%. To `CC[S+](CC)[c-]1c(=O)[nH]c(=O)n(CCc2ccc(F)cc2)c1=O` belongs 4.12%; to `COc1ccc(CC(C)(O)CNC(=O)c2cccs2)cc1` (stereo not drawn), -4.69%. To `O=C(NCC(F)(F)F)c1ccc(-n2cncn2)nn1` belongs -1.66%; to `CCn1ncc2c1C(COC)CN(Cc1ccc(C)o1)C2` (stereo not drawn), 5.41%. Under `CN1Cc2c(C(=O)NCC3CCCO3)ncn2-c2ccccc2S1(=O)=O` (stereo not drawn) stands -141%; under `O=C1CC(c2cccc(O)c2)c2c(c(C(=O)O)cn2-c2ccccc2)N1` (stereo not drawn), 1%; under `Cc1cc(C(=O)N2CC[C@H](OCC3CC3)[C@@H]2Cc2cccnc2)no1`, -6.44%. With `COc1ccc(OC)c(C(C)NS(=O)(=O)c2cn(C)nc2C)c1` (stereo not drawn), the cytotoxicity at 10 µM was 8.35%. With `CN1CCN(C(=O)c2cc(-c3ccco3)cs2)CC1`, the cytotoxicity at 10 µM is 1.63%. On to `CC(C)(C)C(=O)N1CCC(c2noc(C3CCC(=O)N3)n2)CC1` (stereo not drawn), for which the cytotoxicity at 10 µM was -3.06%. Under `O=C(CC1CCCC1)N1CCC(c2nnc(-c3ccccn3)o2)CC1` stands -3.32%.

Turning to `Cc1nc(Nc2nccs2)cc(C2CN(C(C)C)C2)n1`, the cytotoxicity at 10 µM is -5.42%. For the compound `Cc1ccc2[nH]c(C3CCN(C)CC3)nc2c1`, the cytotoxicity at 10 µM amounted to 6.79%. To `O=C(NCCO)C1(Cc2ccccc2-c2ccncc2)CCOCC1` belongs 2.27%; to `CCc1nnc(Nc2cccc(C3CCN(C(=O)CNC)CC3)n2)s1`, -31.2%. To `Cc1nc(Nc2cnccn2)cc(C2CCN(c3ncccn3)C2)n1` (stereo not drawn) belongs -19.5%; to `CNc1cc(C2CCCN2Cc2ccc(OCC(=O)O)cc2)ccn1` (stereo not drawn), -21.9%; to `CC(=O)N1CCN(CC(N)=O)CC(COc2ccccc2)C1` (stereo not drawn), -28.7%.

As to `COCC(=O)N1CCN(Cc2cc(-c3ccncc3)nn2C)CC1`, the cytotoxicity at 10 µM was -4.17%. To `CC(=O)N(C)CC(=O)Nc1cc(C(F)(F)F)c[nH]c1=O` belongs 4.57%; to `CN(Cc1ccc(Br)c2cccnc12)S(C)(=O)=O`, 2.92%. To `COc1c(C)cnc(CN2CCn3c(nnc3C3CC3)C2)c1C` belongs -4.94%; to `CC(NC(=O)Nc1cccnc1N1CCCC1)c1ccccn1` (stereo not drawn), 8.05%; to `O=C(Nc1cc[nH]n1)c1ccc(COCC(F)(F)F)cc1`, -7.46%. To `O=C(NCc1ccccn1)N1CC=C(c2ccccc2)CC1` belongs 14.9%; to `Cc1nn(C)cc1C(=O)NCc1cc(N(C)C)nc2ccccc12`, 2.29%; to `Cc1noc(CN2CCN(CCS(C)(=O)=O)CC2)n1`, -10.1%. Regarding `O=C(Nc1ccc(N2CCOCC2)nc1)N1CCc2sccc2C1`, the cytotoxicity at 10 µM was -2.26%.

Consider `CSC(C)(C)CNC(=O)NCc1cccc(-n2cncn2)c1`, for which the cytotoxicity at 10 µM is -14.4%.

As to `Cc1ccc(CNC2CCc3nc(C(C)C)nn3C2)o1` (stereo not drawn), the cytotoxicity at 10 µM is -1.85%. Under `Cc1cnn(CC2CCCCN2C(=O)c2ccc3c(c2)nnn3C)c1` (stereo not drawn) stands -6.36%; under `COc1ccc(C)cc1CCNS(C)(=O)=O`, 2.39%. To `Cc1oc(-c2ccc(Cl)cc2)nc1C(=O)NC1=NCCS1` belongs 4.65%.

On to `O=C(CNC1CCc2ncnn2C1)N(C1=CCCCC1)C1CC1` (stereo not drawn), for which the cytotoxicity at 10 µM was -8.07%. To `CS(=O)(=O)N1CCN(c2cc(N3CCCC3CO)ncn2)CC1` (stereo not drawn) belongs 3.51%.

Consider `CS(=O)(=O)c1cccc(S(=O)(=O)NC(=O)CC2CCCCC2)c1`, for which the cytotoxicity at 10 µM was -3.17%.

Consider `COCCNC(=O)N1CCCCC1CNC(=O)Nc1ccccc1` (stereo not drawn), for which the cytotoxicity at 10 µM was -0.244%.

With `CC(C)(C)c1cnc(CNc2cccc(Cn3cnnc3)c2)o1`, the cytotoxicity at 10 µM was 2.72%. Under `CCCN(CCc1ccccn1)C(=O)Cn1cnnn1` stands 2.52%; under `CC(O)C1CCN(C(=O)CCOc2ccccc2F)CC1` (stereo not drawn), -5.63%; under `CC(C)(C)C(O)CN1CCN(CC(=O)NC(C2CC2)C2CC2)CC1` (stereo not drawn), 3.51%. To `CN(C(=O)c1cccnc1OCC(F)F)c1ccc2c(c1)CCO2` belongs 3.47%; to `Cc1ccc(CCC(=O)N2CCOCC2)cc1Cl`, 12.3%; to `Cc1ccc(F)c(NCc2ccc(C(=O)N(C)C)[nH]2)c1`, 4.96%.

Turning to `CCOCCCNC(=O)c1ccccc1S(C)(=O)=O`, the cytotoxicity at 10 µM is -1.58%. To `COCCO[C@H]1CCN(C(=O)c2ccsc2)[C@H]1Cc1cnn(C)c1` belongs -72.8%; to `Cc1nc2c(C)cccc2cc1C(=O)N1CCC2(CCN(C)CC2)C1`, -4.39%. On to `Cn1nc(CO)c2c1CCN(c1ncnc3c1CCNC3)C2`, for which the cytotoxicity at 10 µM was -0.132%. To `CCN(CC)C(=O)Cn1cc(-c2nc(C(C)C)no2)nn1` belongs 2.28%; to `CC(C)Cc1cc(C(=O)NC(C)(C)c2nnc(N)s2)n(C)n1`, 0.91%; to `COc1ccc2c(=O)n(CC3CCNC3)ccc2c1OC` (stereo not drawn), 5.76%. Under `Cc1ncnc(NCCCN2CCCCC2CO)c1C` (stereo not drawn) stands -2.35%; under `CCSCCn1cc(-c2nccs2)nn1`, 0.935%. For `CCN(C)c1ccc(C(=O)NCCCc2ccccn2)cn1`, the cytotoxicity at 10 µM is -43.7%. To `O=C1CC(c2ccc3ccccc3n2)c2c(n[nH]c2C2CCC2)N1` (stereo not drawn) belongs -6.43%; to `O=C(CCc1cc2n(n1)CCNC2)NCCS(=O)(=O)N1CCCC1`, 0.487%; to `CN(CCCO)C(=O)c1ccc2c(c1)nc(N1CC[C@H](O)C1)n2C`, -1.46%. Under `CCN(Cc1ccncc1)C(=O)c1cn(CCCc2ccccc2)nn1` stands 3%; under `OCCO[C@H]1C[C@@H](O)C12CCN(Cc1nc(C(F)(F)F)no1)CC2`, 0.145%.

`CSc1nccc(N2CCN(C)C3(CCNC(=O)CC3)C2)n1` (stereo not drawn): the cytotoxicity at 10 µM was 18.7%. `CCOCCCC(=O)N(C)C(c1cccc(F)c1)c1ccccn1` (stereo not drawn): the cytotoxicity at 10 µM is -10.2%. Consider `Cn1cc(CCNC(=O)N2CCCC(c3nncn3C)C2)cn1` (stereo not drawn), for which the cytotoxicity at 10 µM is -4.41%. Under `CN(CCCOc1ccccc1)Cc1nc2c(cnn2C)c(=O)[nH]1` stands -3.23%.

Regarding `Cc1cccc(C)c1OCCNC(=O)CN1CCN(C)CC1C` (stereo not drawn), the cytotoxicity at 10 µM is -6.28%. To `Cc1cccc(NC(=O)C(C)Nc2cccc(CN3CCOC3=O)c2)c1` (stereo not drawn) belongs 6.92%. To `c1ccc(-c2nc(CNCC3CCCN3c3cccnn3)co2)cc1` (stereo not drawn) belongs -12.7%; to `Cc1cc(CN2CCN(C(=O)NC(C)Cn3cccn3)CC2)no1` (stereo not drawn), -7.45%. Under `Cc1ccccc1OCC(O)CN1CCC(c2ccn[nH]2)CC1` (stereo not drawn) stands 0.531%; under `Cc1cnn(CC2CCCCN2Cc2nnsc2Cl)c1` (stereo not drawn), -2.93%; under `Cc1ncc(CN2CCCC(c3cc(C(F)(F)F)[nH]n3)C2)s1` (stereo not drawn), -17.8%. For the compound `CCN1CCC(CNC(=O)Nc2cc(C)on2)C1` (stereo not drawn), the cytotoxicity at 10 µM is -7.33%.

With `Cc1cnn(CCNCc2ccc(OCc3cccnc3)cc2)c1`, the cytotoxicity at 10 µM was -12.1%. Turning to `Cc1nn(C)c(N(C)C)c1CNCc1cccc(Cn2cncn2)c1`, the cytotoxicity at 10 µM is -7.85%. As for `Cc1cnn(CC(C)NCc2ccncc2)c1` (stereo not drawn), the cytotoxicity at 10 µM was -2.81%. Under `O=C1NCC(C(=O)Nc2ncc(Cc3ccccc3F)s2)N1` (stereo not drawn) stands -1.11%. To `Cc1noc(C(C)C)c1C(=O)NCCC(=O)N1CCCCC1` belongs 0.632%. Turning to `Cc1nnc(NC(=O)CN2CCc3nn(C(C)C)c(=O)cc3C2)s1`, the cytotoxicity at 10 µM was -18.9%. To `CCOc1cccc(CNCc2ccc(NC(=O)NC(C)C)cc2)c1` belongs -11.5%; to `CC(=O)N(Cc1noc(C)n1)C1CCN(Cc2cccc(C#N)c2)C1` (stereo not drawn), -0.645%. For the compound `Cc1cnn(CC2CCCCN2C(=O)c2ccc3c(c2)COC3)c1` (stereo not drawn), the cytotoxicity at 10 µM is -24.7%. To `COc1ccc(-c2noc(CN3CC(n4cccn4)C3)n2)c(OC)c1` belongs -11.2%. Turning to `CCOc1ccccc1C(CC(=O)Nc1nc(C)cs1)NC(C)=O` (stereo not drawn), the cytotoxicity at 10 µM was -10.9%. Under `CCc1n[nH]c(C2CN(Cc3nnc(C4CC4)n3C)CCO2)n1` (stereo not drawn) stands 5.25%; under `Cc1noc([C@@H]2C[C@H]3OCC[C@H]3N(C(C)C)C2)n1`, -125%. To `CN1CCN(Cc2cn3c(n2)CN(Cc2ccc(F)cc2)CC3)CC1` belongs -113%; to `O=S(=O)(C1CC1)N1CCc2ncnc(N3CCCC3)c2CC1`, -98.6%; to `CN1CCN(Cc2cnc3n2CCN(CCc2ccccc2)C3)CC1`, -6.98%. To `Cc1cnc(N2C[C@H]3C[C@H](C(=O)N4CCN(C)CC4)N(C)[C@H]3C2)nc1` belongs -135%; to `CC(c1ccc(F)cc1F)N1CCN(CCC(=O)O)CC1` (stereo not drawn), -3.6%; to `CNC1CCCN(Cc2noc(C3CC3)n2)C1` (stereo not drawn), 0.95%.

For `CS(=O)(=O)NCc1ncn2c1CN(Cc1cccs1)CCC2`, the cytotoxicity at 10 µM was -66.8%.

With `Cc1nc(CO[C@H]2CN(Cc3ccccn3)[C@@H]3CCCO[C@H]23)cs1`, the cytotoxicity at 10 µM worked out at 1.33%. As for `Cc1cnc(C(=O)N2CCCC(c3c(C)c(=O)nc4n3CCC4)C2)cn1` (stereo not drawn), the cytotoxicity at 10 µM is -26.5%. To `CC(C)n1nc(CNc2ncccn2)c2c1CN(C1CCOCC1)CC2` belongs -129%. With `CCn1cc(C(=O)N2C[C@H]3CC(Oc4ccccc4)C[C@H]3C2)cn1` (stereo partly drawn), the cytotoxicity at 10 µM is 5.75%. Under `CC(=O)N1C[C@H]2CC[C@@H](C1)N(S(=O)(=O)c1cc(F)ccc1C)C2` stands 2.91%; under `CN(C)C1(CNC(=O)CC=Cc2ccc(F)cc2)CCOCC1`, 8.99%.
